Measured values gathered from unrelated publications.
Each line is one published result; the experiments were not run side by side.
Target: Mitogen-activated protein kinase kinase kinase 20 (MAP3K20, Homo sapiens, UniProt Q9NYL2)

SMILES | assay | conditions | endpoint | result
CC(C)(C)c1nc2c(s1)c1nc(N)ncc1c1ccc(NS(=O)(=O)c3c(F)cccc3F)c(F)c12 | enzyme activity, inhibitor, radiometric | 1 µM | remaining activity | 103%
COc1cccc2c(NCc3ccccc3)nc(-n3c(N)nc4ccccc43)nc12 | target engagement in cells, inhibitor, chemoproteomics | 20 mM | inhibition | -3.3%
CCCCN(CCCC)C(=O)CN1C[C@H](c2cc(OC)c3c(c2)OCO3)[C@@H](C(=O)O)[C@@H]1CC(C)(C)CCC | cell-free assay, competition with immobilised ligand | 1 µM | remaining binding | 85.2%
CCC1(CC)NC(=O)c2c(c3ccc(Cl)c(Cl)c3n2C)C1C#N (centres unmarked) | thermal stability, DSF | 10 µM | ΔTm | 0 °C
CC1=C(C#N)C(c2ccc3c(c2)c(NC(=O)c2ccccc2C)nn3C)C(C#N)=C(C)N1 | cell-free assay, competition with immobilised ligand | 1 µM | remaining binding | 100%
Cc1ccc(C(=O)Nc2ccc(CN3CCN(C)CC3)c(C(F)(F)F)c2)cc1C#Cc1cnc2cccnn12 | enzyme activity, inhibitor | 23.5 nM | remaining activity | 2.9%
O=C(NC[C@@H]1[C@H]2CN(C(=O)OCc3cc(C(F)(F)F)cc(C(F)(F)F)c3)C[C@@H]12)c1ccc2[nH]nnc2c1 | cell-free assay, competition with immobilised ligand | 1 µM | remaining binding | 86%
Cn1c2c(c3ccccc31)C(C#N)C(C)(C)NC2=O (centres unmarked) | thermal stability, DSF | 10 µM | ΔTm | -0.3 °C
Cc1sc(C(=O)NC2COC2)cc1-n1cc(NC(=O)Nc2c(F)cccc2Cl)cn1 | enzyme activity, inhibitor | 10 µM | remaining activity | 89.9%
Nc1ncnc2occ(-c3ccc(NC(=O)Nc4cc(C(F)(F)F)ccc4F)cc3)c12 | cell-free assay, inhibitor | 20 µM | remaining signal | 0.15%
O=C(Nc1cnn(-c2csc(C(=O)NC3COC3)c2)c1)Nc1ccccc1Cl | enzyme activity, inhibitor | 5 µM | remaining activity | 101%
COc1cc2nccc(Oc3ccc(NC(=O)c4c5n(n(-c6ccc(F)cc6)c4=O)CCCC5)cc3)c2cc1OC | enzyme activity, inhibitor | 0.1 µM | inhibition | -4%
CNC(=O)c1cc(Oc2ccc(NC(=O)Nc3ccc(Cl)c(C(F)(F)F)c3)cc2)ccn1 | cell-free assay | 0.5 µM | remaining signal | 16.7%
COc1ccc2c(O[C@@H]3C[C@H]4C(=O)N[C@]5(C(=O)O)CC5/C=C\CCCCC[C@H](NC(=O)OC5CCCC5)C(=O)N4C3)cc(-c3csc(NC(=O)C(C)C)n3)nc2c1C (some centres unmarked) | cell-free assay, competition with immobilised ligand | 1 µM | remaining binding | 83%
Cn1c2c(Cl)c(Cl)ccc2c2cn[nH]c(=O)c21 | thermal stability, DSF | 10 µM | ΔTm | 0.4 °C
COc1cc(Cl)c(C(=O)N[C@@H](CN[C@H]2CC[C@@H](N)CC2)Cc2ccc(C#N)cc2)cc1-c1ccc(CN[C@H](C)c2ccc(C)cc2)o1 | enzyme activity, inhibitor | 1 µM | remaining activity | 97%
N#CCCc1ccc2c(c1)-c1[nH]c3ccc([N+](=O)[O-])cc3c1CC(=O)N2 | cell-free assay | 0.5 µM | remaining signal | 88.6%
CN1CC(Oc2cnc(C#N)cc2-c2ccn3nc(NC(=O)C4CC4)cc3c2)C1 | enzyme activity, inhibitor | 1 µM | inhibition | 12%
Cn1c2c(Cl)c(Cl)ccc2c2cc[nH]c(=O)c21 | thermal stability, DSF | 10 µM | ΔTm | -0.2 °C
CO[C@H]1CC[C@H](CNc2ccc(S(=O)(=O)NC(=O)c3ccc(N4CCN(CC5=C(c6ccc(Cl)cc6)CC(C)(C)CC5)CC4)cc3Oc3cnc4[nH]ccc4c3)cc2[N+](=O)[O-])CC1 | cell-free assay, competition with immobilised ligand | 1 µM | remaining binding | 100%
COc1cc2ncnc(Nc3ccc(F)c(Cl)c3)c2cc1OCCCN1CCOCC1 | cell-free assay | 0.5 µM | remaining signal | 96.2%
CCCOc1ccc([C@H]2[C@H](C(=O)O)[C@@H](c3ccc4c(c3)OCO4)CN2CC(=O)Nc2c(CC)cccc2CC)cc1 | cell-free assay, competition with immobilised ligand | 1 µM | remaining binding | 90%
N#CC1c2c([nH]c3c(Cl)c(Cl)ccc23)C(=O)NC12CCCCC2 (racemic) | thermal stability, DSF | 10 µM | ΔTm | -0.3 °C
c1nc2c(Nc3ccc4c(c3)OCCO4)nc(Nc3ccc4c(c3)OCCO4)nc2[nH]1 | enzyme activity, inhibitor | 10 µM | activity vs control | 76%
Cc1c(C(=O)O)cc(-c2ccc(C3CCNCC3)cc2)c2ccc(-c3ccc(C(F)(F)F)cc3)cc12 | binding, competition with immobilised ligand | 1 µM | remaining binding | 100%
Cn1c2c(Cl)c(Cl)ccc2c2cc(N)[nH]c(=O)c21 | thermal stability, DSF | 10 µM | ΔTm | 0.6 °C
